These results are taken from ChEMBL document CHEMBL1142735, “Discovery of a new series of centrally active tricyclic isoxazoles combining serotonin (5-HT) reuptake inhibition with alpha2-adrenoceptor blocking activity” (J Med Chem, 2005).

The target of experiment [1] is Rattus norvegicus. The experiment can be described thus: Effective dose concentration for antagonism ofpCA-Induced excitation was determined by subcutaneous administration. Type of experiment: functional, organism-based. The method, boiled down: (§1)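 Male Wistar rats (200-250 g), fasted overnight, given test compound or solvent sc before challenge. Loss of righting induced by medetomidine 0.10 mg/kg iv; reversal means no loss of righting. Excitation induced by pCA 5 mg/10 mL/kg sc and scored 0-3 over 15 min starting 45 min after pCA; inhibition means score <2.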

Experiment [2] has as its target Sodium-dependent serotonin transporter (Homo sapiens, UniProt P31645). Briefly: Binding affinity for serotonin transporter. The method, boiled down: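 Human platelet membranes (50 µg protein) in 50 mM Tris-HCl pH 7.4 with 120 mM NaCl and 5 mM KCl. Competition against [3H]paroxetine (0.5 nM), 60 min at 25 °C. Nonspecific binding defined with imipramine (1 µM). Filtration over 0.1% PEI-presoaked GF/B, washed with incubation buffer. Sigmoidal fit of specific binding; Ki via Cheng-Prusoff.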

Experiment [3] deals with Rattus norvegicus. The experiment can be described thus: Effective dose concentration for reversal of medetomidine-Induced loss of righting was determined by subcutaneous administration. Type of experiment: functional, organism-based. The method, boiled down:
as §1

Experiment [4] concerns the target T1, Alpha-2C adrenergic receptor (Homo sapiens, UniProt P18825).
T1 sequence (P18825 whole entry): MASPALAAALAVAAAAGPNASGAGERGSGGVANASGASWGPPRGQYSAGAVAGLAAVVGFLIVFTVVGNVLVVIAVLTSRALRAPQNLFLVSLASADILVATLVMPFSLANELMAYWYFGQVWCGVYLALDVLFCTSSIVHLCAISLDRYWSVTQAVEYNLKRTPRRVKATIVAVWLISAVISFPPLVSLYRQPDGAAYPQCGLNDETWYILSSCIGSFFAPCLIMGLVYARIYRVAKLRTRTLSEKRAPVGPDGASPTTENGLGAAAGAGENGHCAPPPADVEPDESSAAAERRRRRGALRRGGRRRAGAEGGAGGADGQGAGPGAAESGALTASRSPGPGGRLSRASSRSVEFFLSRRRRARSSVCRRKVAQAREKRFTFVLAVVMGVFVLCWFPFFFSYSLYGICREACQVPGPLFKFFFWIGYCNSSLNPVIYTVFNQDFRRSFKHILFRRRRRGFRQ
Briefly: Binding affinity for alpha-2C adrenergic receptor. In outline: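 Human alpha2C receptor stably expressed in CHO cell membranes (5-10 µg protein) in 25 mM glycylglycine, pH 7.6. Competition against [3H]rauwolscine (1 nM), 30 min at 25 °C. Nonspecific binding defined with spiroxatrine (1 µM). Rapid filtration over GF/B, washed with ice-cold 50 mM Tris-HCl pH 8.0, scintillation counting. Sigmoidal curves fitted; Ki by Cheng-Prusoff.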

The target of experiment [5] is T2, 5-hydroxytryptamine receptor 1A (Homo sapiens, UniProt P08908).
T2 sequence (P08908 whole entry): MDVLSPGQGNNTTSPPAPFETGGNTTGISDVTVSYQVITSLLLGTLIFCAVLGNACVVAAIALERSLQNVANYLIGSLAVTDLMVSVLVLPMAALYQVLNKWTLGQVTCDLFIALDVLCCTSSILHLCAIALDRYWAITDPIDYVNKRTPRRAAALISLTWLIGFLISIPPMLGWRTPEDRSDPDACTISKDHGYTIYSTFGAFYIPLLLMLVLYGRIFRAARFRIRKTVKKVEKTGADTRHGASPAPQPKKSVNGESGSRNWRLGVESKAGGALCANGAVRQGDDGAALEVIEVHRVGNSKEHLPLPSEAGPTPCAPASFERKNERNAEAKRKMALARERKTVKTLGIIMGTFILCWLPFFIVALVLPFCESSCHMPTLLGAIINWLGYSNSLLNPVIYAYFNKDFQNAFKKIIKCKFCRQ
Briefly: Inhibition of [3H]8-OH-DPAT binding to 5-hydroxytryptamine 1A receptor. In outline: (§2)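 Radioligand competition binding on membranes from cell lines carrying the human target, incubated with the labelled ligand under optimized conditions. Separation by filtration, except α1A and D3, which used scintillation proximity assay.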

Experiment [6] concerns the target Norepinephrine transporter (Rattus norvegicus, UniProt Q9WTR4). Briefly: Inhibition of [3H]-nisoxetine binding to Norepinephrine transporter from rat cortex. In outline:
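Radioligand competition on rat cortex membranes, incubated under optimized conditions. Stopped by rapid filtration. Ki by Cheng-Prusoff.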

Experiment [7] has as its target Sodium-dependent dopamine transporter (Rattus norvegicus, UniProt P23977). Briefly: Inhibition of [3H]WIN-35428 binding to Dopamine transporter of rat striatum. Type of experiment: tissue-based. The method, boiled down: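 Competition binding using rat striatum membranes incubated with the radioligand under optimized conditions, separated by filtration.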
Experiment [8] concerns the target T3, 5-hydroxytryptamine receptor 2C (Homo sapiens, UniProt P28335).
T3 sequence (P28335 whole entry): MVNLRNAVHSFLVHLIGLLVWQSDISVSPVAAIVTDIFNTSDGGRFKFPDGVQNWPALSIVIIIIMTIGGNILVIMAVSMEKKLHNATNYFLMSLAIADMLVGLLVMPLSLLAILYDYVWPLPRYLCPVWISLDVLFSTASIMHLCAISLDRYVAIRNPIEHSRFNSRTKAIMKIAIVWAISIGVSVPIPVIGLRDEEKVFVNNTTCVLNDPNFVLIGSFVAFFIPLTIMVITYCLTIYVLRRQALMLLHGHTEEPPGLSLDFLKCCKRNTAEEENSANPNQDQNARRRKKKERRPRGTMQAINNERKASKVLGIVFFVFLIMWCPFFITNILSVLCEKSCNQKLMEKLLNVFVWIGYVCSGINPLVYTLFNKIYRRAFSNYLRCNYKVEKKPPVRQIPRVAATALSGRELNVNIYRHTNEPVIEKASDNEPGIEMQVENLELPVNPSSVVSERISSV
Briefly: Inhibition of [3H]- mesulergine binding to 5-hydroxytryptamine 2C receptor. The method, boiled down:
as §2

In experiment [9] the test system is Rattus norvegicus. Briefly: Effective dose for antagonism ofpCA-Induced excitation was determined by oral administration. Type of experiment: functional. In outline:
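Oral pretreatment of overnight-fasted male Wistar rats (200-250 g), then medetomidine 0.10 mg/kg iv (reversal means no loss of righting) or pCA 5 mg/kg sc (excitation scored 0-3 over 15 min from 45 min after pCA; inhibition means score <2). Doses taken from a geometric series.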

The target in experiment [10] is 5-hydroxytryptamine receptor 2A (Homo sapiens, UniProt P28223). The experiment can be described thus: Inhibition of [125I]- R91150 binding to 5-hydroxytryptamine 2A receptor. The method, boiled down: as §2
5-hydroxytryptamine receptor 2A, sequence (P28223 whole entry): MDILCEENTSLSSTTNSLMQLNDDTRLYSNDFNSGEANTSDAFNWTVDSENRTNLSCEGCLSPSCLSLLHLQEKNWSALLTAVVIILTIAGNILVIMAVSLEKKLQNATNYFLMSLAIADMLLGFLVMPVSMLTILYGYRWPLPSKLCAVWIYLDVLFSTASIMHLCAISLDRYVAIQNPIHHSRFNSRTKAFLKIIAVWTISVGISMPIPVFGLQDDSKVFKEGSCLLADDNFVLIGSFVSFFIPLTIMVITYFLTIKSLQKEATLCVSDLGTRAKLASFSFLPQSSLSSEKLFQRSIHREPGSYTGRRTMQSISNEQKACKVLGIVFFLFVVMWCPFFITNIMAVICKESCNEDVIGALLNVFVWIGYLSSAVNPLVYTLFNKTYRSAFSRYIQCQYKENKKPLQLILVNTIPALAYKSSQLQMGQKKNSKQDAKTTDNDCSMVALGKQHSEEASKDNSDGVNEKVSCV
The next experiment has as its target T4, D(4) dopamine receptor (Homo sapiens, UniProt P21917).
T4 sequence (P21917 whole entry): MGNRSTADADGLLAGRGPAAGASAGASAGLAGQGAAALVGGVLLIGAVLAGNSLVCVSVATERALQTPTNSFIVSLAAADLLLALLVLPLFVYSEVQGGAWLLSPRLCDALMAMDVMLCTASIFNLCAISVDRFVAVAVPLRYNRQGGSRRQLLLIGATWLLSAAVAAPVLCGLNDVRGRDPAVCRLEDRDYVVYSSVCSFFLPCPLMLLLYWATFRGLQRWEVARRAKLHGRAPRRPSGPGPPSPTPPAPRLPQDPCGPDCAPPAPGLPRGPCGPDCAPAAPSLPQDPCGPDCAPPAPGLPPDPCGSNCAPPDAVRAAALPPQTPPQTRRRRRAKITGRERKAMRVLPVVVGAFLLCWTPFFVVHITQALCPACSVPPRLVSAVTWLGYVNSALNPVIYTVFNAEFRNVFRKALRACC
The experiment can be described thus: Inhibition of [3H]spiperone binding to Dopamine receptor D4. In outline:
as §2

The target of experiment [11] is T5, Adrenergic receptor alpha-1 (Homo sapiens, UniProt P35348+P25100+P35368).
T5 sequence (P35348 whole entry): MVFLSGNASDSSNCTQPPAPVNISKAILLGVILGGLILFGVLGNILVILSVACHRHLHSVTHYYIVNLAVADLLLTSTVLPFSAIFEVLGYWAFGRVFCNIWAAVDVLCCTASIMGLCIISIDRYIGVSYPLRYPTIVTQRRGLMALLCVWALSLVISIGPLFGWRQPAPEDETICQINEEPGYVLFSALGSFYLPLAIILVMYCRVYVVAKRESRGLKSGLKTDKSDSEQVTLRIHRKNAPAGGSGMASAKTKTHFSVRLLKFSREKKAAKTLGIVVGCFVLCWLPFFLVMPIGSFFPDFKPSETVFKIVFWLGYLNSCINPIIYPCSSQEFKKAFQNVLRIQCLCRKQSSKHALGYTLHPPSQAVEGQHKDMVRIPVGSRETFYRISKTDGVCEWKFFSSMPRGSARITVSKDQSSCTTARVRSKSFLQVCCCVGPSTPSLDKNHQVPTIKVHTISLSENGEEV
T5 sequence (P25100 whole entry): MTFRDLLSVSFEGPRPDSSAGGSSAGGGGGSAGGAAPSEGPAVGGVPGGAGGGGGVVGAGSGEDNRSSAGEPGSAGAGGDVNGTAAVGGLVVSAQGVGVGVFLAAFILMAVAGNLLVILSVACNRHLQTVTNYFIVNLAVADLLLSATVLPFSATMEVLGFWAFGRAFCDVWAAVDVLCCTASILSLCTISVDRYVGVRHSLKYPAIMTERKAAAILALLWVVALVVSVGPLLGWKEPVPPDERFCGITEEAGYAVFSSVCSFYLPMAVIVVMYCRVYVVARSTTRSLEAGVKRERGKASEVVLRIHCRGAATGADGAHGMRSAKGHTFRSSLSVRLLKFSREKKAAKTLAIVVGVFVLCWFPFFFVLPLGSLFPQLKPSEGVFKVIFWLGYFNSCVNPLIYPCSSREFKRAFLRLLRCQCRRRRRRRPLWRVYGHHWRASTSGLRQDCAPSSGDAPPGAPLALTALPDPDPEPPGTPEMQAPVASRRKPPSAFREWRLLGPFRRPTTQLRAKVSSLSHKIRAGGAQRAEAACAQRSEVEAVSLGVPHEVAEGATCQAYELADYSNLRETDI
T5 sequence (P35368 whole entry): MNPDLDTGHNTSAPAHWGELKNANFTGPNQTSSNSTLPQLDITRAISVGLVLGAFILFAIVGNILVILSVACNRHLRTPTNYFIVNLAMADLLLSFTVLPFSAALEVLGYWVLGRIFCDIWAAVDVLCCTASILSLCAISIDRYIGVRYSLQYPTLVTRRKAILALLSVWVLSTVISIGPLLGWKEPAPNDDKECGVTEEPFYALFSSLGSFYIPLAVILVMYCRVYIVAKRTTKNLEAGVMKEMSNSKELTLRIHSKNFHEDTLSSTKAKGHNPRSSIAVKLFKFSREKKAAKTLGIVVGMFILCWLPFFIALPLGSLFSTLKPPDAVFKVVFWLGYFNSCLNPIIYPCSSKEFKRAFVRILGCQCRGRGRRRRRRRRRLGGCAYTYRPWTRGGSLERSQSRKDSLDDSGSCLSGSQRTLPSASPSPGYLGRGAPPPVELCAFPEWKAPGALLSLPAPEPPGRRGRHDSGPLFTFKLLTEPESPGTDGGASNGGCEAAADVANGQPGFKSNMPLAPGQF
The experiment can be described thus: Inhibition of [3H]- prazosin binding to alpha-1 adrenergic receptor. Type of experiment: protein assay. In outline:
as §2

A further experiment deals with D(2) dopamine receptor (Homo sapiens, UniProt P14416). Briefly: Inhibition of [3H]spiperone binding to Dopamine receptor D2. The method, boiled down: as §2
D(2) dopamine receptor, sequence (P14416 whole entry): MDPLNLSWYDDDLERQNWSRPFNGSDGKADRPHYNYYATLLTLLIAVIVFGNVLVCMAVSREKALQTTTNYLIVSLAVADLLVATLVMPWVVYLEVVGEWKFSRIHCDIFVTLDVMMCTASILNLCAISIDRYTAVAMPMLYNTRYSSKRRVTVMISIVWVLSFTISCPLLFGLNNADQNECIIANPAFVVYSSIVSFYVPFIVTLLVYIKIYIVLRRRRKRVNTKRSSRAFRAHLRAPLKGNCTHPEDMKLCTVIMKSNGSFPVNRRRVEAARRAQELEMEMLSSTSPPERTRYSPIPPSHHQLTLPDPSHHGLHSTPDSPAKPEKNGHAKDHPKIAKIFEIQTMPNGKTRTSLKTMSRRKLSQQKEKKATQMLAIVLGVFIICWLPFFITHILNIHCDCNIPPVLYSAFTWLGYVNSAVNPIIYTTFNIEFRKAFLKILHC
The target of the next experiment is Histamine H1 receptor (Homo sapiens, UniProt P35367). The experiment can be described thus: Inhibition of [3H]pyrilamine binding to Histamine H1 receptor. The method, boiled down:
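Radioligand competition on membranes from a cell line transfected with the human target, incubated under optimized conditions. Stopped by rapid filtration. Ki by Cheng-Prusoff.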

Experiment [12] addresses 5-hydroxytryptamine receptor 7 (Homo sapiens, UniProt P34969). Briefly: Inhibition of [3H]5-HT binding to 5-hydroxytryptamine 7 receptor. The method, boiled down: as §2

Some results are limits rather than exact numbers.

Histamine H1 receptor, sequence (P35367 whole entry): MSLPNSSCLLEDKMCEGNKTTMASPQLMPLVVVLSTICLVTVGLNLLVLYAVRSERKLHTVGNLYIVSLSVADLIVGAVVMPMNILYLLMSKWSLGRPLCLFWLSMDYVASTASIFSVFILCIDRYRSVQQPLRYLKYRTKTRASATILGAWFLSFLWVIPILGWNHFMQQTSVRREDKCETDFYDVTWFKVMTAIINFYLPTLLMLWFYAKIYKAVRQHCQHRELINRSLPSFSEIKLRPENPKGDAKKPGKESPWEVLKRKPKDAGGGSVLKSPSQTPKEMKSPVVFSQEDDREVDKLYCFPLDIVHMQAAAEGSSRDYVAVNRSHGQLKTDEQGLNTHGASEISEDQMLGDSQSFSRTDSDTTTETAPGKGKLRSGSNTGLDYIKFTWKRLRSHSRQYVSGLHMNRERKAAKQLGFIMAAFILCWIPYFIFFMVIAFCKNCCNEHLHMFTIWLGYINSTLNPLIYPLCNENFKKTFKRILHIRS
Norepinephrine transporter, sequence (Q9WTR4 whole entry): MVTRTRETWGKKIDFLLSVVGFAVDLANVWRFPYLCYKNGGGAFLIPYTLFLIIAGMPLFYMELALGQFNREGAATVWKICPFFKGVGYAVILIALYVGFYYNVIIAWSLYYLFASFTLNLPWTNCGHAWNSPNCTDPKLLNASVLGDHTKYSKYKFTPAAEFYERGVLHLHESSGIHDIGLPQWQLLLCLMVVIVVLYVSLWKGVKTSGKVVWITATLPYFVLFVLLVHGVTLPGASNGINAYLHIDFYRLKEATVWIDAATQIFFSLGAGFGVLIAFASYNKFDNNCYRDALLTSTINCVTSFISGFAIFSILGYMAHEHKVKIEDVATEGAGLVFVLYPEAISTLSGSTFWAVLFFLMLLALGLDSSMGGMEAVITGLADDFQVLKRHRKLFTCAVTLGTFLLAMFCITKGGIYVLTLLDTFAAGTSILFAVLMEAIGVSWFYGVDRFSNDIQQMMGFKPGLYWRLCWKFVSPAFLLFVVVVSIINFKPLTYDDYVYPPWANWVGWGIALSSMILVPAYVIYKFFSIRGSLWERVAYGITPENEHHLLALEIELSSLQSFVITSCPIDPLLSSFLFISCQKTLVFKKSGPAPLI
Sodium-dependent dopamine transporter, sequence (P23977 whole entry): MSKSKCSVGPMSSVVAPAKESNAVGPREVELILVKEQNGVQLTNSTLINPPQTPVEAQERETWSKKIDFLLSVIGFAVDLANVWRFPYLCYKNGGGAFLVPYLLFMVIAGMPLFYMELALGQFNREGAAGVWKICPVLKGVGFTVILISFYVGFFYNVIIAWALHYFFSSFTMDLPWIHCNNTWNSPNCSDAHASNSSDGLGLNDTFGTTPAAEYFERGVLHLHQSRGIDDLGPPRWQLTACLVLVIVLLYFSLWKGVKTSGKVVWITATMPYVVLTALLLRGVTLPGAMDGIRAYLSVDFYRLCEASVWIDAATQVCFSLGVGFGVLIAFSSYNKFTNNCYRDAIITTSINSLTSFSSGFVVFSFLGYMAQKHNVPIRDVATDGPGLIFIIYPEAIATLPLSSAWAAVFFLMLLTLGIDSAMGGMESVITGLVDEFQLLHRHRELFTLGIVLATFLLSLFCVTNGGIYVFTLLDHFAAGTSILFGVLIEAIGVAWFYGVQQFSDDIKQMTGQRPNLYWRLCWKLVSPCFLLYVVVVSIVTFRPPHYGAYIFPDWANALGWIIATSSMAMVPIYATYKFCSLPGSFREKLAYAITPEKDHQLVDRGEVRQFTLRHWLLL
5-hydroxytryptamine receptor 7, sequence (P34969 whole entry): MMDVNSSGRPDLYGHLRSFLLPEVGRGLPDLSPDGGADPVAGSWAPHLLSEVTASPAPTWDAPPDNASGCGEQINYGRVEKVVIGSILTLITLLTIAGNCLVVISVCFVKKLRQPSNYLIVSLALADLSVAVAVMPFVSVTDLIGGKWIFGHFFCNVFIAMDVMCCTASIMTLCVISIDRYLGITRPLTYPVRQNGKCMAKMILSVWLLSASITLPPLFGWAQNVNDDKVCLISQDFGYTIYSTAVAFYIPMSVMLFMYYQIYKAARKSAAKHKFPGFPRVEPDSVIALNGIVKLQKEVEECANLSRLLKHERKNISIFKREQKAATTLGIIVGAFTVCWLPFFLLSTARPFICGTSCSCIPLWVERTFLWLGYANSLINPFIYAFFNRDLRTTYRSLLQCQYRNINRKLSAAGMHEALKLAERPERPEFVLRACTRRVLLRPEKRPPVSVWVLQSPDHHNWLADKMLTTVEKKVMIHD
Sodium-dependent serotonin transporter, sequence (P31645 whole entry): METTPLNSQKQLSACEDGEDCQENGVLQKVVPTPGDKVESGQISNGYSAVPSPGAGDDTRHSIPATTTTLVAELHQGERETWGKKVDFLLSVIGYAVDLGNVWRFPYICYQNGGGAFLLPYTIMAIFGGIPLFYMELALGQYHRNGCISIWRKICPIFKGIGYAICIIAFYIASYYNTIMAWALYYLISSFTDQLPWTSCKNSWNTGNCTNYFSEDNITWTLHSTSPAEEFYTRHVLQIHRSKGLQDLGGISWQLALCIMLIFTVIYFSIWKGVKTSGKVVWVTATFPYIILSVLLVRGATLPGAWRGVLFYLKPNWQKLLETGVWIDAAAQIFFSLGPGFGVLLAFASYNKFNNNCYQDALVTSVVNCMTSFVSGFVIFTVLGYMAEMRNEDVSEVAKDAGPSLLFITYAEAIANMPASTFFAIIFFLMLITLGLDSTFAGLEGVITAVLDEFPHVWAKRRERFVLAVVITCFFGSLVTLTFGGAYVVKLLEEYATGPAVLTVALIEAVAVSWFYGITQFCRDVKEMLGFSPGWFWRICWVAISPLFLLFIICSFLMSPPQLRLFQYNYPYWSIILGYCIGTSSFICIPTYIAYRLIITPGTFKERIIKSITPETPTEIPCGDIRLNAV

Consider `COc1cc2c(cc1OC)C1=NO[C@@H](CN3CCN(C/C=C(\C)c4ccccc4)CC3)[C@@H]1CN2`, for which the 50% effective dose (ED50) (usually the midpoint of the dose-response relation) at Rattus norvegicus [1] is 7.9 mg/kg; on Rattus norvegicus [3], 2.5 mg/kg. Also, the Ki (usually a dissociation constant, usually derived from enzyme kinetics or from competition with a known ligand) was found to be 0.015 µM in experiment [2] and 0.0036 µM in [4].
Turning to `COc1cccc2c1CCC[C@H]2CN(C)CCc1ccc2ccoc2c1`, the Ki in experiment [5] is more than 1 µM; in experiment [6], more than 1 µM; in experiment [7], more than 1 µM; in experiment [8], more than 1 µM; in experiment [10], more than 1 µM; on D(4) dopamine receptor, 0.234 µM. Besides, the Ki (in experiment [11]; on D(2) dopamine receptor; on Histamine H1 receptor) was more than 1 µM in each case. The same molecule had a 50% effective dose (ED50) in the experiment on Rattus norvegicus [9] of more than 10 mg/kg.
Take `Fc1ccc2c(c1)CC(CC1CN=CN1)C2` (stereo not drawn): the Ki is more than 1 µM in experiment [12]; 0.77 µM in experiment [5]; 0.365 µM in experiment [6]; more than 1 µM in experiment [7]; more than 1 µM in [8]; more than 1 µM in [10]. In addition, the Ki (in experiment [11]; on D(2) dopamine receptor; at Histamine H1 receptor) was more than 1 µM throughout.
